# Measurements reported in PubChem BioAssay.
# Active and inactive are the calls of the source.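 The calls were made as follows, unless noted: active = a full or partial loss of lipid-probe fluorescence in the fish gall bladder, intestine or both, judged by eye; inactive = no fluorescence loss, or compound toxic to the fish.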
# Key:
# [1] = inhibitors of TNFa-induced NFkB p65 translocation, primary screen, imaging, HUVEC, MLSMR starter and 10KST1 sets (AID 438;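 active = inhibition above 20% together with a positive visual image hit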;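 also: compound added about 3h40 before a 20 min TNFalpha stimulation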;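 as to inhibition: signal is the nuclear over cytoplasmic p65 intensity ratio per well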); settings: HUVEC TNFa-induced p65 nuclear translocation; cell count: measured here: nuclei count (cytotoxicity indicator), at 2.08 µM; inhibition: at 2 µM, stronger effect = higher value, 0% TNFa-plus-vehicle, 100% no-TNFa wells
# [2] = endothelial E-selectin expression blockers – imaging, HUVEC, immunofluorescence, MLSMR starter and 10KST1 sets, primary screen (AID 487;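 active = visually confirmed hit in the image check and inhibition above 20%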;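 as to inhibition: signal is fraction of cell area covered by stained E-selectin grains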;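 as to nuclei count: 100% = median nuclei count of all wells on the same plate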); settings: HUVEC TNFalpha-induced E-selectin immunofluorescence imaging, at 2 µM; inhibition: stronger effect = higher value; nuclei count: measured here: cell number, toxicity
# [3] = Primary imaging screen for DUSP6 inhibitors that restore phospho-Erk in transfected HeLa cells, chemical complementation (AID 609;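 active = compounds giving at least 50% inhibition in the cell-based MKP-3 phosphatase rescue imaging test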;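 as to inhibition: phospho-Erk level distribution per well compared with pooled transfected vehicle control wells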); settings: HeLa MKP-3 transfected, phospho-Erk imaging KS statistic, at 10 µM, cells stimulated with TPA for 15 min
# [4] = target: Dual specificity protein phosphatase 6 (Homo sapiens) (UniProt Q16828); test: as above; settings: HeLa MKP-3 transfected, phospho-Erk imaging KS statistic; at 10 µM; stronger effect = higher value; cells stimulated with TPA for 15 min
# [5] = target: Voltage-gated potassium channel subunit beta-2 (Rattus norvegicus) (UniProt P62483); test: inhibitors of rat Kvbeta2 reductase activity – biochemical, NADPH fluorescence, primary screen (AID 622;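 active = fluorescence slope higher than the sample average by over 3 SD, cut at about -0.22 in these data, passing the limit was not always enough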;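 also: slope of raw intensity against log time taken from 70 to 1610 s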); settings: recombinant KvBeta, 4-cyanobenzaldehyde reduction, at 10 µM, stronger effect = higher value
# [6] = target: Voltage-gated potassium channel subunit beta-2 (Rattus norvegicus) (UniProt P62483); test: enhancers of rat Kvbeta2 NADPH turnover – biochemical, NADPH fluorescence, primary screen (AID 623;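 active = NADPH fluorescence slope more negative than the mean of all samples by about 3 SD, 99.7% confidence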;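 also: fluorescence intensity change per second fitted from 20 to 320 s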); settings: Recombinant KvBeta, NADPH fluorescence decrease slope, 10 min; at 10 µM; stronger effect = lower value
# [7] = target: Alpha-2C adrenergic receptor (Homo sapiens) (UniProt P18825); test: compounds altering alpha2C-coupled GIRK flux – cell-based, HEK293 alpha2C/GIRK1/2, thallium flux, primary screen (AID 624;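 active = fluorescence slope after compound addition differing from the mean of all screened samples at 99.7% confidence, in either direction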;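 also: slope of fluorescence ratio to pre-addition baseline per second over 15 to 24 s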); settings: thallium flux BTC fluorescence, at 10 µM, actives lie on both sides
# [8] = inhibitors of larval lipid processing in zebrafish, primary screen, whole organism, PED6 fluorescence, gall bladder and intestine (AID 686); settings: Zebrafish larvae PED6 lipid processing, fluorescence scoring; screened at 20 µM (by protocol);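 also: larvae 5 to 7 days old with five fish per well; signal comes from phospholipase A2 cleavage of quenched PED6 carried via bile; overnight exposure to compound and PED6 before scoring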
# Summary of the method: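 Doses: 20 µM single dose. Test system: live zebrafish larvae aged 5-7 days, whole organism. Quantity: five larvae per well. Measured by: By-eye fluorescence microscopy. Reagent: ingested quenched lipid PED6 at 100 nM. Read-out: visual per-well fluorescence inhibition score. Times: overnight exposure of larvae to compound plus PED6.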
# [9] = loss of swimming-algae plug formation – whole organism, Chlamydomonas reinhardtii, WT vs cilia-less mutant, absorbance, 96-well, primary screen (AID 463189;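 active = inhibition at or above 50% relative to wild type and mutant plate controls; inactive = inhibition below 50%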;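 also: 0% = wild type cc124 cells in DMSO and 100% = ciliumless bld1 mutant cells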); settings: Chlamydomonas reinhardtii gravitaxis, OD600 absorbance, 2 days; at 10 µM; stronger effect = higher value
# [10] = measured here: cell density z-score
# [11] = measured here: nuclear c-Myc green intensity z-score
# [12] = measured here: nuclear pErk red intensity z-score, stronger effect = higher value
# Dual specificity protein phosphatase 6 (Homo sapiens), sequence (Q16828 whole entry, looked up): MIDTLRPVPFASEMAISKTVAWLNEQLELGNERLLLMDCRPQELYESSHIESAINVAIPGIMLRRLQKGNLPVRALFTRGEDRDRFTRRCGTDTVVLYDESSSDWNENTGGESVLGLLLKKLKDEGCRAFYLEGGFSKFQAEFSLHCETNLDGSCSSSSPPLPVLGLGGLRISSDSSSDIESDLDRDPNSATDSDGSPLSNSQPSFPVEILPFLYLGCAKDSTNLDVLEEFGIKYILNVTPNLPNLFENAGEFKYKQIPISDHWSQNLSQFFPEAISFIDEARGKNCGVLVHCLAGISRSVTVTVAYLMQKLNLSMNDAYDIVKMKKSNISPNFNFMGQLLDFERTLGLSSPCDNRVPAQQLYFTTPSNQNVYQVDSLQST
# Voltage-gated potassium channel subunit beta-2 (Rattus norvegicus), sequence (P62483 whole entry, looked up): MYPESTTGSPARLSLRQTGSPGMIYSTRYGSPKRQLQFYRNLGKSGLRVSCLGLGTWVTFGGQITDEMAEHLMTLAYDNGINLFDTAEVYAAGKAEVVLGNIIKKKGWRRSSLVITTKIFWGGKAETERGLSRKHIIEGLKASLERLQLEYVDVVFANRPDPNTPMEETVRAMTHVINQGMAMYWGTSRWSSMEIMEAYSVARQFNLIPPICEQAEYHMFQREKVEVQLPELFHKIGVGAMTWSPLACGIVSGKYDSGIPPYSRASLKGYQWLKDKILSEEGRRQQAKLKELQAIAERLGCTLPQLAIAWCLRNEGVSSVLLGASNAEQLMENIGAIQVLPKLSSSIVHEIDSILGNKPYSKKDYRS
# Alpha-2C adrenergic receptor (Homo sapiens), sequence (P18825 whole entry, looked up): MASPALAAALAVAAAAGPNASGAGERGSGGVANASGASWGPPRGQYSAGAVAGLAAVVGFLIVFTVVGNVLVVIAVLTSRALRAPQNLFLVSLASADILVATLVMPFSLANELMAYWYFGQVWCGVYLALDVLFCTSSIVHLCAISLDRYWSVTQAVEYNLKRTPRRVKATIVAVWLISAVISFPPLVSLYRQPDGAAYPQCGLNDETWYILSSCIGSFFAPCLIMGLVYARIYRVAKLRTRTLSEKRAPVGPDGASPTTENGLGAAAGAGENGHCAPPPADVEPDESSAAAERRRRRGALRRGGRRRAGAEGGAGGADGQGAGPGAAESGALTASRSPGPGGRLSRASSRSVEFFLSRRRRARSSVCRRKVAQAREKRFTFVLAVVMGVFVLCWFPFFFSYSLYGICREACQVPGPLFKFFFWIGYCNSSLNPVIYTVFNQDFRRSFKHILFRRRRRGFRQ
SMILES,cell count [1],inhibition [1],inhibition [2],nuclei count [2] [%],"z-score [3, 10]","z-score [3, 11]","z-score [3, 12]",inhibition [4],fluorescence slope [5],NADPH fluorescence slope [6],slope [7],outcome [8],inhibition [9]
COc1ccccc1N1C(=O)C2ON(c3ccccc3)C(c3ccc(N(C)C)cc3)C2C1=O (stereo not drawn),575,-8.3% (inactive),-66.7% (inactive),170,-2.24,0.301,1.93,-15% (inactive),-0.503 (inactive),-3e-05 (inactive),0.00352 (inactive),inactive,9.55% (inactive)
CCCOc1ccc(-c2nnc(N)s2)cc1,608,-13.2% (inactive),-31.6% (inactive),164,0.463,0.84,-0.902,-4.27% (inactive),-0.403 (inactive),-6.2e-05 (inactive),0.00732 (inactive),inactive,-0.862% (inactive)
Nc1c(Br)cc2oc(-c3ccccc3)nc2c1Br,539,-3.4% (inactive),-23.5% (inactive),119,-0.358,-0.383,-0.387,6.51% (inactive),-0.482 (inactive),-6.5e-05 (inactive),0.00567 (inactive),inactive,-9.35% (inactive)
Cc1nc(-c2cn[nH]c2)c2cc(C)oc2n1,599,-33.9% (inactive),-51.1% (inactive),120,-2.18,1.64,0.464,-2.07% (inactive),-0.491 (inactive),-0.00022 (inactive),0.00453 (inactive),inactive,-8.8% (inactive)
CCOP(=O)(c1ccccc1)C1(C#N)CCCC1 (stereo not drawn),492,-9.6% (inactive),-215% (inactive),150,-1.11,-1.86,0.943,-3.98% (inactive),-0.513 (inactive),-0.000169 (inactive),0.00467 (inactive),inactive; toxic,4.97% (inactive)
COc1ccc(OC)c(C2NC(=O)c3sc(=S)n(-c4ccccc4)c3N2)c1 (stereo not drawn),612,-8.4% (inactive),-60.3% (inactive),159,-1,0.762,1.43,-6.86% (inactive),-0.369 (inactive),-6.5e-05 (inactive),0.00525 (inactive),inactive,-6.25% (inactive)
CC(C(=O)N1CCCCC1)N1C(=O)c2ccccc2C1=O (stereo not drawn),352,-17.2% (inactive),-54% (inactive),122,2.3,-0.711,-0.781,17.5% (inactive),-0.452 (inactive),-0.000116 (inactive),0.00537 (inactive),inactive,10.7% (inactive)
CCSc1nnc(N(CCC(=O)O)CCC(=O)O)s1,371,-10.5% (inactive),-116% (inactive),155,0.0345,0.0362,-1.04,7.48% (inactive),-0.422 (inactive),-2.2e-05 (inactive),0.00562 (inactive),inactive,-5.02% (inactive)
CCOc1cccc(C2C(C#N)=C(N)Oc3cc(C)oc(=O)c32)c1OCC (stereo not drawn),362,-24.9% (inactive),-67.3% (inactive),143,0.354,-0.768,1.02,8.76% (inactive),-0.441 (inactive),-0.000143 (inactive),0.00434 (inactive),inactive,10.1% (inactive)
CCOC(=O)c1[nH]c2cc3c(cc2c1NC(=O)CN1CCC2(CC1)OCCO2)OCO3,466,-3.8% (inactive),7.6% (inactive),111,0.45,1.98,-0.82,22.8% (inactive),-0.0748 (inactive),5.8e-07 (inactive),0.00639 (inactive),inactive,-16.4% (inactive)
COC(=O)c1[nH]c2cc(OC)ccc2c1NC(=O)CCN1CCCC(C)(C)C1,350,-5.3% (inactive),-2.2% (inactive),153,-0.606,-0.827,0.954,7.42% (inactive),-0.44 (inactive),-0.00014 (inactive),0.00716 (inactive),inactive,-7.62% (inactive)
COc1ccc2[nH]c(C)c(C(=O)CN3CCc4cc(OC)c(OC)cc4C3)c2c1,520,3.2% (inactive),7.5% (inactive),117,-1.28,1.53,-1.2,-8.76% (inactive),-0.205 (inactive),-2e-05 (inactive),0.00464 (inactive),inactive,22.2% (inactive)
CCOC(=O)CC1=C(C(=O)OCC)C(c2ccc(OC)c(OC)c2)C(C#N)=C(N)O1 (stereo not drawn),471,-4.3% (inactive),-157% (inactive),163,-0.376,-0.993,-1.45,4.25% (inactive),-0.359 (inactive),6.8e-06 (inactive),0.00447 (inactive),inactive,24.9% (inactive)
CC1(C)C/C(=C(/C#N)C(N)=O)CCO1,575,-11.9% (inactive),-42.1% (inactive),110,0.299,1.82,-0.278,-8.95% (inactive),-0.392 (inactive),4.5e-06 (inactive),0.00848 (inactive),inactive,-18.4% (inactive)
O=C(O)c1nsc(Cl)c1Cl,628,-18.8% (inactive),39.2% (inactive),170,-0.315,-1.86,0.801,-6.06% (inactive),-0.386 (inactive),-3.3e-06 (inactive),0.00603 (inactive),inactive,6.17% (inactive)
Nc1ccc2oc3ncccc3c(=O)c2c1,518,-0.6% (inactive),-52.6% (inactive),172,1.1,-0.546,-0.617,22.3% (inactive),-0.511 (inactive),-2.4e-05 (inactive),0.00436 (inactive),inactive,-10.9% (inactive)
COC(=O)COn1c(SCC(=O)OC)nc2ccccc2c1=O,300,-3.5% (inactive),-6.8% (inactive),89.2,-1.82,0.261,0.27,-8.59% (inactive),-0.442 (inactive),-0.000116 (inactive),0.00782 (inactive),inactive,-12.1% (inactive)
COC(=O)c1ccc(Cn2cnc3c(sc4nc(N5CCOCC5)c5c(c43)CCCC5)c2=O)o1,505,10.2% (inactive),-144% (inactive),132,-0.452,0.953,0.541,-7.01% (inactive),-0.47 (inactive),-2.7e-05 (inactive),0.00736 (inactive),inactive; toxic,6.85% (inactive)
CCOC(=O)CSc1nc(NC#N)nc(N(CC)CC)n1,650,-7.6% (inactive),-42.9% (inactive),165,-0.121,-0.374,-1.34,13.2% (inactive),-0.51 (inactive),-9.5e-05 (inactive),0.0053 (inactive),inactive,-12.7% (inactive)
COCCCn1c2nc3ccccc3nc2c2c(=O)n(CC3CCCO3)cnc21 (stereo not drawn),561,-24.2% (inactive),-93.6% (inactive),148,0.117,-0.113,-0.0537,2.92% (inactive),-0.368 (inactive),-1.9e-05 (inactive),0.00353 (inactive),inactive,9.15% (inactive)
CCOC(=O)c1c(C)n(C)c2ccc(OC)c(NC(=O)c3cccs3)c12,361,-4.3% (inactive),-0.3% (inactive),151,-1.28,0.0285,0.397,-4.59% (inactive),-0.424 (inactive),-0.00012 (inactive),0.00568 (inactive),inactive,-6.67% (inactive)
Cc1cccc2c1NC(C)CC2C (stereo not drawn),424,-23.2% (inactive),-291% (inactive),187,1.31,-0.632,-0.589,7.7% (inactive),-0.292 (inactive),-6.6e-06 (inactive),0.00419 (inactive),active; weak signal in gallbladder and intestine,5.59% (inactive)
CCOc1ccc(Cc2nc(N)nc(N)n2)cc1,344,-18.3% (inactive),-269% (inactive),155,-1.09,-0.542,-0.613,-8.76% (inactive),-0.447 (inactive),-0.000176 (inactive),0.00481 (inactive),inactive,6.25% (inactive)
CCC1(C)Cc2c(sc3[nH]c(=O)[nH]c(=O)c23)CS1 (stereo not drawn),666,-8.2% (inactive),-11.4% (inactive),170,0.81,-1.43,-0.857,1.75% (inactive),-0.519 (inactive),-4.7e-05 (inactive),0.00488 (inactive),inactive,2.21% (inactive)
CCOCCN(C(=O)COC)c1cccc(OC)c1,368,4.6% (inactive),19.2% (inactive),124,0.00474,0.972,0.0482,-5.62% (inactive),-0.321 (inactive),1.5e-05 (inactive),0.00531 (inactive),inactive,-16.2% (inactive)
CCOC(=O)c1cc2c(=O)n3cccc(C)c3nc2n(C)c1=N,622,-8.8% (inactive),-51.9% (inactive),142,1.38,-1.25,-0.0406,6.04% (inactive),-0.436 (inactive),-8.5e-05 (inactive),0.00241 (inactive),inactive,119% (active)
